Measurements: ChEMBL document CHEMBL3124870, “Discovery and characterization of potent thiazoles versus methicillin- and vancomycin-resistant Staphylococcus aureus” (J Med Chem, 2014)
Values after ≈ are worked out from the molar mass of the structure shown.

Legend:
MDCK [1] = assay: Apparent permeability from basolateral to apical side in MDCK cells expressing MDR1 for 2 hrs by LC-MS/MS analysis; assay type: ADME, cell-based, Canis lupus familiaris; conditions: dog
Staphylococcus aureus [2] = assay: Antibacterial activity against methicillin-resistant Staphylococcus aureus ATCC 43300 assessed as inhibition of visible growth by broth microdilution method; assay type: functional
Liver microsome = assay: Half life in human liver microsomes by LC-MS/MS analysis; assay type: ADME
Staphylococcus aureus [3] = assay: Antibacterial activity against vancomycin-resistant Staphylococcus aureus assessed as inhibition of visible growth by broth microdilution method; assay type: functional
Staphylococcus aureus [4] = assay: Antibacterial activity against methicillin-resistant Staphylococcus aureus NRS108 assessed as inhibition of visible growth by broth microdilution method; assay type: functional
Caco-2 [5] = assay: Efflux ratio of apparent permeability from basolateral to apical side over apical to basolateral side in human Caco2 cells at 10 microM for 2 hrs by LC-MS/MS analysis; assay type: ADME, cell-based; conditions: caco-2, 2 h
Procedure, shortened: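 Caco-2 monolayer permeability was run under slightly acidic conditions, with the compound at 10 μM. Transfer was measured in the apical-to-basolateral and basolateral-to-apical directions. The efflux ratio was taken as B→A over A→B permeability.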

Staphylococcus aureus [6] = assay: Bactericidal activity against methicillin-resistant Staphylococcus aureus USA300 assessed as time required to complete elimination of bacteria by 3-log10 by time-kill assay; assay type: functional
Procedure, shortened: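 Viable counts (CFU) followed over a 12-hour window; endpoint is a 3-log10 fall in CFU.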

MDCK [7] = assay: Apparent permeability from apical to basolateral side in MDCK cells expressing MDR1 for 2 hrs by LC-MS/MS analysis; assay type: ADME, cell-based, Canis lupus familiaris; conditions: dog
Staphylococcus aureus [8] = assay: Antibacterial activity against vancomycin-intermediate Staphylococcus aureus LIM 3 assessed as inhibition of visible growth by broth microdilution method; assay type: functional
Staphylococcus aureus [9] = assay: Antibacterial activity against methicillin-resistant Staphylococcus aureus USA400 assessed as inhibition of visible growth by broth microdilution method; assay type: functional
[10] = Aqueous solubility of compound in phosphate buffer assessed as solubility limit after 2 hrs by turbidity analysis; assay type: physicochemical
Staphylococcus aureus [11] = assay: Antibacterial activity against methicillin-resistant Staphylococcus aureus USA700 assessed as inhibition of visible growth by broth microdilution method; assay type: functional
Staphylococcus aureus [12] = assay: Antibacterial activity against methicillin-resistant Staphylococcus aureus USA1100 assessed as inhibition of visible growth by broth microdilution method; assay type: functional
Staphylococcus aureus [13] = assay: Antibacterial activity against methicillin-resistant Staphylococcus aureus USA800 assessed as inhibition of visible growth by broth microdilution method; assay type: functional
Caco-2 [14] = assay: Apparent permeability across basolateral to apical to side in human Caco2 cells at 10 microM for 2 hrs by LC-MS/MS analysis; assay type: ADME, cell-based; conditions: caco-2, 2 h
Staphylococcus aureus [15] = assay: Antibacterial activity against methicillin-resistant Staphylococcus aureus USA300 assessed as inhibition of visible growth by broth microdilution method; assay type: functional
Staphylococcus aureus [16] = assay: Antibacterial activity against vancomycin-intermediate Staphylococcus aureus HIP07256 assessed as inhibition of visible growth by broth microdilution method; assay type: functional
Staphylococcus aureus [17] = assay: Antibacterial activity against methicillin-resistant Staphylococcus aureus NRS107 assessed as inhibition of visible growth by broth microdilution method; assay type: functional
Staphylococcus aureus [18] = assay: Antibacterial activity against vancomycin-intermediate Staphylococcus aureus ATCC 700699 assessed as inhibition of visible growth by broth microdilution method; assay type: functional
Staphylococcus aureus [19] = assay: Antibacterial activity against methicillin-resistant Staphylococcus aureus NRS119 assessed as inhibition of visible growth by broth microdilution method; assay type: functional
Staphylococcus aureus [20] = assay: Antibacterial activity against methicillin-resistant Staphylococcus aureus NRS194 assessed as inhibition of visible growth by broth microdilution method; assay type: functional
Staphylococcus aureus [21] = assay: Antibacterial activity against methicillin-resistant Staphylococcus aureus USA200 assessed as inhibition of visible growth by broth microdilution method; assay type: functional
Staphylococcus aureus [22] = assay: Antibacterial activity against methicillin-resistant Staphylococcus aureus USA500 assessed as inhibition of visible growth by broth microdilution method; assay type: functional
Staphylococcus aureus [23] = assay: Antibacterial activity against methicillin-resistant Staphylococcus aureus USA1000 assessed as inhibition of visible growth by broth microdilution method; assay type: functional
MDCK [24] = assay: Efflux ratio of apparent permeability from basolateral to apical side over apical to basolateral side in MDCK cells expressing MDR1 for 2 hrs by LC-MS/MS analysis; assay type: ADME, cell-based, Canis lupus familiaris; conditions: dog
Procedure, shortened: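 Madin-Darby canine kidney cells transfected to overexpress MDR1 (P-glycoprotein 1). Apparent permeability (Papp, cm/sec) was measured in both the apical-to-basolateral and basolateral-to-apical directions. The efflux ratio was taken as Papp(B→A)/Papp(A→B).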

HeLa = assay: Cytotoxicity against human HeLa cells assessed as cell viability at 11 ug/ml by MTS assay; assay type: cell-based
Staphylococcus aureus [25] = assay: Antibacterial activity against methicillin-resistant Staphylococcus aureus USA100 assessed as inhibition of visible growth by broth microdilution method; assay type: functional

CCCCc1ccc(-c2nc(C)c(/C(C)=N/NC(=N)N)s2)cc1 gave a Papp (MDCK [1]) of 3.6 ×10⁻⁶ cm/s, an MIC (Staphylococcus aureus [2]) of 2.8 µg/mL (≈ 8.5 µM) and a t1/2 (Liver microsome) of 28.8 min. The MIC (Staphylococcus aureus [3]) was 1.4 µg/mL (≈ 4.25 µM), the MIC (Staphylococcus aureus [4]) was 1.4 µg/mL (≈ 4.25 µM) and the Ratio (Caco-2 [5]) was greater than 2. It also gave a Time (Staphylococcus aureus [6]) of 2 h, a Papp (MDCK [7]) of 0.7 ×10⁻⁶ cm/s and an MIC (Staphylococcus aureus [8]) of 1.4 µg/mL (≈ 4.25 µM). It also gave an MIC (Staphylococcus aureus [9]) of 1.4 µg/mL (≈ 4.25 µM), a solubility kinetic at 2 h [10] of 62.6 µM (≈ 20.6 µg/mL) and an MIC (Staphylococcus aureus [11]) of 1.8 µg/mL (≈ 5.46 µM). For the same molecule, the MIC (Staphylococcus aureus [12]) was 2.8 µg/mL (≈ 8.5 µM), the MIC (Staphylococcus aureus [13]) was 2.3 µg/mL (≈ 6.98 µM) and the Papp (Caco-2 [14]) was 2.2 ×10⁻⁶ cm/s. For the same molecule, the MIC (Staphylococcus aureus [15]) was 1.4 µg/mL (≈ 4.25 µM), the MIC (Staphylococcus aureus [16]) was 1.4 µg/mL (≈ 4.25 µM) and the MIC (Staphylococcus aureus [17]) was 1.4 µg/mL (≈ 4.25 µM). For the same molecule, the MIC (Staphylococcus aureus [18]) was 1.4 µg/mL (≈ 4.25 µM), the MIC (Staphylococcus aureus [19]) was 1.4 µg/mL (≈ 4.25 µM) and the MIC (Staphylococcus aureus [20]) was 1.4 µg/mL (≈ 4.25 µM). For the same molecule, the MIC (Staphylococcus aureus [21]) was 2.8 µg/mL (≈ 8.5 µM), the MIC (Staphylococcus aureus [22]) was 1.4 µg/mL (≈ 4.25 µM) and the MIC (Staphylococcus aureus [23]) was 1.4 µg/mL (≈ 4.25 µM). The Ratio (MDCK [24]) was 5, the Activity (HeLa) was “Non-toxic” and the MIC (Staphylococcus aureus [25]) was 5.5 µg/mL (≈ 16.7 µM).
